Kir21 inh: inhibitors of mouse Kir2.1 inward-rectifier potassium channel. actives 0.85% (n = 310,000). HEK293-Kir2.1, FluxOR thallium flux fluorescence; stronger effect = lower value. B-score at 10 µM;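 active = fluorescence ratio B-score at or below minus 3 SD of library scores, with starting-brightness B-score within 2 SD, cut at about -4.2 in these data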;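 note: channel flux triggered by added potassium and thallium sulfate stimulus; B-score of peak minus minimum fluorescence over baseline after thallium stimulus; more negative B-score means stronger Kir2.1 block with less thallium influx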
KCNK3 inh: human KCNK3 channel inhibition, primary screen; O14649; CHO-KCNK3 thallium flux, FluxOR fluorescence; stronger effect = lower value; B-score at 10 µM; actives 0.84% (n = 340,000);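 active = B-score under library mean minus 4 SD, starting fluorescence ratio at most library mean plus 5 SD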;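 note: more negative B-score means stronger inhibition of thallium flux through KCNK3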
KCNQ1 act: potentiates or activates the human KCNQ1 potassium channel; P51787; actives 0.35% (n = 310,000); B-score at 10 µM; CHO-K1 KCNQ1, thallium flux FluxOR fluorescence; stronger effect = higher value; AID 2648;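 active = fluorescence ratio B-score, a plate-corrected score, at least three library SD, with initial intensity B-score within 5 SD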
Target sequence (P51787 whole entry, looked up): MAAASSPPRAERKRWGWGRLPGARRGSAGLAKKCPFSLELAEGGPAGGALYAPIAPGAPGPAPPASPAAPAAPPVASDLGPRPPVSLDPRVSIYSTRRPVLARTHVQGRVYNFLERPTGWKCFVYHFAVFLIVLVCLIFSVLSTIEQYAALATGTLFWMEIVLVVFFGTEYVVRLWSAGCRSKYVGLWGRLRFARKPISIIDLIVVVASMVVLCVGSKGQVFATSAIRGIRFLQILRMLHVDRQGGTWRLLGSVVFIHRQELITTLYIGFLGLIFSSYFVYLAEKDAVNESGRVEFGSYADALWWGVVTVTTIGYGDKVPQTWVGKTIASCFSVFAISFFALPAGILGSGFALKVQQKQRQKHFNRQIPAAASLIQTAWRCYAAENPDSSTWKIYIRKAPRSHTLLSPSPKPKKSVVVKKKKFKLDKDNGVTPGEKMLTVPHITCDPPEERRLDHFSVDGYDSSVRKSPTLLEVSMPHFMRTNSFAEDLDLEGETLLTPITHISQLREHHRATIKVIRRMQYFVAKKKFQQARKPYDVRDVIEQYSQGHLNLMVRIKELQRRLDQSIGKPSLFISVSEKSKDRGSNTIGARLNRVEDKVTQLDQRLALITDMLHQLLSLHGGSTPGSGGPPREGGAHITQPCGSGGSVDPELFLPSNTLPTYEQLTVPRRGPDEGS
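Schedule – 37 °C overnight plating, 90-min dark dye load, 20-min compound pretreatment · System – stable KCNQ1 CHO-K1 line · Probe or stimulus – thallium- and potassium-containing depolarizing buffer · Measured by – kinetic FluxOR fluorescence, 10 s baseline plus 110 s post-stimulus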
KCNQ1 block: inhibitors of human KCNQ1 potassium channel; CHO-K1 KCNQ1, FluxOR thallium flux fluorescence; stronger effect = higher value; B-score at 10 µM; actives 1.3% (n = 310,000);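 active = compounds whose thallium flux B-score, printed positive for inhibition, exceeds three library SD while starting fluorescence stays within three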;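 note: channel opened by potassium depolarization with thallium stimulus after 20 min compound exposure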
hERG protect: shields human hERG channel from block by proarrhythmic agents. Q12809. CHO-hERG, FluxOR thallium flux, dofetilide IC70 present. activation (rescue from dofetilide block), less the hit threshold, % at 10 µM. actives 0.51% (n = 310,000);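 active = activation above the mean of controls blocked by dofetilide plus 5 SD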;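 note: thallium influx through hERG after potassium depolarization seen as dye fluorescence rise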
KCNK9 block: inhibitors of human KCNK9 two-pore domain potassium channel. actives 1.2% (n = 310,000). B-score at 10 µM. HEK293 KCNK9, FluxOR thallium flux fluorescence; stronger effect = lower value. Q9NPC2;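 active = ratio B-score over 3 SD below the library mean, with starting fluorescence within 5 SD of its mean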;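 note: negative B-score means less thallium flux so channel inhibition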
Starred values were filed as active, the others as inactive; i = inactive; / = not tested or not shown. The list is not random: actives were taken first. Their share in the collection is about 3.8%.

SMILES	Kir21 inh	KCNK3 inh	KCNQ1 act	KCNQ1 block	hERG protect	KCNK9 block
Nc1nc(-c2ccccn2)nc(N)c1Cc1ccc(Cl)cc1Cl	0.41	i	9*	i	-11.9	i
CCOC(=O)c1sc(N(Cc2ccccc2)C(=O)COC(=O)c2ccccc2O)nc1C	-0.35	i	i	i	-12.9	-6.74*
CN(C)c1ccc(/C=C/c2ccc3c4ccccc4ccc3[n+]2-c2ccccc2)cc1	/	-15.5*	/	/	/	/
CN1CCCC(CC2Oc3ccccc3Sc3ccccc32)C1 (stereo unspecified)	-3.48	i	i	i	-11.7	i
CCn1c(C)nc2cc(-c3nnc(-c4c(-c5ccccc5)noc4C)o3)ccc21	0.12	i	i	i	34.3*	i
Cn1c(-c2ccc3c(c2)OCO3)cnc1NCc1ccccc1	-5.98*	i	i	i	-21.7	i
O=C(Nc1nc(-c2ccccc2)cs1)c1cccs1	0.05	i	i	i	-13.2	i
COc1ccc(-c2sc(Nc3ccccc3)n[n+]2-c2ccc(F)cc2)cc1Br	-1.04	i	i	i	-30.3	i
CCC1C(=O)CC(c2ccccc2)NC1c1ccccc1 (stereo unspecified)	-0.03	i	i	i	-5.3	-6.57*
Cc1cccc(OCCCCc2c(C)n[nH]c2C)c1C	-0.1	i	i	i	-7.4	i
O=C(NC1CC1)c1cc2c(s1)-c1ccccc1OC2	-1.32	i	i	i	-2.2	i
COC(=O)c1sccc1NC(=O)c1cc(-c2ccc(C)cc2C)nc2ccccc12	1.47	i	i	8*	-17.9	i
Cc1cc(-c2cc(-c3ccc(Cl)cc3)on2)nc(NCC2CC2)n1	-0.48	i	i	i	-10.1	i
CC1=CC(=C2N=C(c3ccccc3)OC2=O)C=C(C)O1	-1.16	i	i	i	-8.9	i
COc1ccc(-c2[nH]c3ccccc3c2SCCN)cc1	-3.64	i	i	i	-8.3	i
O=C(COc1cccc(C(F)(F)F)c1)Nc1ccccc1N1CCCCC1	-0.43	i	i	i	-14.9	-7.84*
Cc1ccn(-c2cc(O)c(-n3ccc(C)n3)cc2O)n1	-1.01	i	i	i	-11.4	i
NC(=NCCc1c[nH]c2ccccc12)NC(=O)c1ccc(F)cc1	-7.23*	i	i	i	-21.2	i
COc1ccc(CNc2oc(-c3cccc4ccccc34)nc2C#N)cc1	0.22	i	i	i	-5.7	-7.29*
CCC1=[N+](CC(=O)c2ccc(Br)cc2)CCn2c(C)ccc21	-1.27	i	i	i	-9.8	i
c1cncc(-c2nnc(-c3ccco3)o2)c1	0.33	i	i	i	6.3*	i
Cc1cccc(OCc2n(CC(=O)OC3CC(C)CCC3C(C)C)c3ccccc3[n+]2C)c1 (stereo unspecified)	-12.8*	-12.6*	i	9*	-30.8	i
O=C(NC(Nc1nc2ccc([N+](=O)[O-])cc2s1)(C(F)(F)F)C(F)(F)F)c1ccccc1Cl	-5*	i	i	10*	-32.8	i
Cc1cccc(-c2cc3nc4c(c(N5CCOCC5)n3n2)CCCC4)c1	-1.22	i	i	i	-7.0	i
c1ccc(SCCOCCN2CCc3ccccc3C2)cc1	-5.4*	i	i	i	-11.3	i
SMILES	Kir21 inh	KCNK3 inh	KCNQ1 act	KCNQ1 block	hERG protect	KCNK9 block
CCOC(=O)Cn1c(=N)n(CCOc2ccc(Br)cc2)c2ccccc21	-6.39*	i	i	i	-22.1	i
S=c1[nH]nc(-c2ccccc2)n1/N=C/c1ccc(-c2ccccc2Cl)o1	0.83	i	8*	i	3.8	i
O=C(CSC(=S)N1CCOCC1)Nc1nc(=O)c2ccccc2s1	0.78	/	i	i	-6.6	i
O=C(NCCCN1CCOCC1)C(=O)c1c[nH]c2ccccc12	0.05	i	i	i	-7.7	i
CCOc1ccccc1NC(=O)C(OC(=O)c1ccccc1O)c1ccccc1 (stereo unspecified)	-1.61	i	i	i	-6.7	i
COc1ccc(C(=S)N2CCCCCC2)cc1	-2.51	i	i	i	-12.4	i
O=C1C=C(NCc2ccccc2)c2ccccc2C1=O	1.26	i	12*	i	-12.6	i
O=S(=O)(NCc1csc(-c2cccs2)n1)c1cccc(C(F)(F)F)c1	-11.4*	i	i	i	-6.3	i
C#CCNC(=O)C1=C[C@@H](C2CC2)C[C@@H](OCc2ccc(CO)cc2)O1	-6.55*	i	i	i	-6.6	i
COCCn1c(SCc2nc3ccccc3c(=O)[nH]2)nc2ccccc2c1=O	0.45	i	i	i	-21.5	i
CSc1ccccc1NC(=S)N/N=C/c1cccn1Cc1ccc(F)cc1	-2.7	i	i	i	-0.9	-7.86*
CC(=O)OCCn1c(C)[n+](CCOC(C)=O)c2cc(Cl)c(Cl)cc21	1.31	i	i	i	-14.2	i
CCCCC(=O)OCC(=O)c1[nH]c(C)c(C(=O)OCC)c1C	-0.74	i	i	i	-8.0	i
Oc1c(Br)cc(Br)cc1C=Nc1ccc2c(c1)OCO2	-0.44	i	14*	i	-4.0	i
COCc1cc(C)nc(SCC(=O)c2ccc(O)c(O)c2)c1C#N	0.15	i	i	i	5.7*	i
COCCCNCCOc1ccccc1-c1ccccc1	-2.32	i	i	i	-3.1	i
O=C(c1ccccc1)C1CCN(C(=O)Nc2ccccc2)CC1	-0.54	i	i	i	-10.8	i
CC1CCN(C(C(=O)Nc2ccc(C(C)C)cc2)c2ccc3c(c2)OCO3)CC1 (stereo unspecified)	0.12	i	i	i	-12.0	-8.09*
COc1ccc(OCC(=O)Nc2cccc(OC)c2)cc1	0.81	i	i	i	-8.1	i
Cc1ccc(/C=N/Nc2ncc(Cl)cc2Cl)s1	1.87	i	i	7*	-23.1	i
CCC(C)NC(=O)CSc1nc2ccsc2c(=O)n1NC(=O)c1ccccc1 (stereo unspecified)	-0.69	i	i	i	-7.2	i
CN(C)c1nc(N(C)C)n(C(=O)c2ccc(F)cc2)n1	-0.06	i	i	i	-8.8	i
O=C1NC(=O)/C(=C/c2cccc3ccccc23)S1	2.28	i	i	6*	-4.3	i
CS(=O)(=O)N(CC(O)Cn1c2ccccc2c2ccccc21)c1ccccc1 (stereo unspecified)	-1.2	i	i	i	-7.5	i
